Test: Toxicity liver stage against HepG2, at 10uM
Assay type: cell-based
Design: test concentration 10 uM, cell line HepG2-A16-CD81EGFP
Conditions: human, HepG2-A16-CD81EGFP cells; read-out: INHIBITION
Outline: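 Uninfected HepG2-A16-CD81EGFP cells, 3 × 10^3 per well, 1536-well, plated on prespotted compound at 10 μM final, parasite-free screening media added to match infected plates; puromycin 10 μM positive, DMSO 0.5% negative; run in parallel with 48 h PbLuc assay at 37 °C, 5% CO2; viability by CellTiter-Glo luminescence, normalized to controls.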

SMILES	cytotoxicity at 10 µM
COC(=O)[C@H](C)NC(=O)CSCc1nc2sc(C(C)C)cc2c(=O)[nH]1	2.87%
Cn1cc(NC(=O)CNC(=O)N2CCN(c3ccc(Cl)cc3)CC2)cn1	6.9%
Cc1nn2c(-c3cnn(C)c3)nnc2s1	-15.4%
Cc1cc(C)nc(NCCCC(=O)NCCn2ccc3ccccc32)n1	-0.1%
NC(=O)C1CCN(C(=O)c2cc(Br)ccc2-n2cnnn2)CC1	13.1%
Cc1noc(C)c1CCC(=O)N1CCN(CCn2cccn2)CC1	-24.2%
Cc1noc(-c2ccc(N3CCCC(C(=O)N4CCSCC4)C3)nc2)n1 (configuration not stated)	-2.45%
Cc1ccc(N2CC[C@H](OCC3CC3)[C@@H]2Cc2cnn(C)c2)nn1	-10.7%
Cc1nn(C)c2c(=O)n(Cc3ccccc3)nnc12	5.53%
Cc1cccc(-n2nnnc2C2(NCc3ccco3)CCCCC2)c1	6.27%
Cn1ccc(C(=O)N2CCCC2c2cc(CCO)[nH]n2)n1 (configuration not stated)	3.31%
CC(C)C(=O)N1CCC(c2c(C(N)=O)sc3ccccc23)C1 (configuration not stated)	-2.66%
COCC(=O)N1CCCC(c2nc(N)ncc2-c2cccc(F)c2)C1 (configuration not stated)	-0.6%
Cc1cc(Cc2ccccc2)cc(C2CCCNC2)n1 (configuration not stated)	-5.89%
c1cc(CCNc2ncc(-c3cnccn3)c(C3CC3)n2)ccn1	13.5%
C[C@@H]1CN2C[C@H](O)CC2CN1Cc1ccc2nccnc2c1 (some centres not stated)	5.62%
C[C@H]1CN2C[C@H](O)CC2CN1Cc1ccncc1 (some centres not stated)	-3.02%
CN(Cc1c(F)cccc1Cl)C(=O)Cn1cnc(C#N)n1	-5.5%
CC(C)(NCc1cccc(C(N)=O)c1)c1ccc2c(c1)OCO2	3.15%
CNC(=O)c1cccc(CN2CCN(C3=NCC(C)(C)S3)CC2)c1	-2.37%
CC(C)OCCN1CCC(Nc2ncc(Br)cn2)CC1	2.83%

SMILES	cytotoxicity at 10 µM
CNC(=O)N1CCOCC1c1c(C)nn(C)c1C (configuration not stated)	-7.11%
CC1CCC(NS(=O)(=O)CC(=O)NC2(C(N)=O)CCCC2)CC1 (configuration not stated)	-4.12%
Cc1cccc(OCCNC(=O)Cn2ccc(C)cc2=O)c1	-1.63%
COc1ccc(CNc2nc(N3CCOCC3)ns2)cc1	-4.77%
NC(=O)N1CCCC1COC(=O)c1cc(F)ccc1F (configuration not stated)	-0.743%
CCc1nc(C2CCCN(C(=O)C3=NN(C(C)C)C(=O)CC3)C2)no1 (configuration not stated)	-7.28%
CCc1nc2c(s1)C(N(C)C(=O)c1cc[nH]n1)CCC2 (configuration not stated)	7.76%
O=C(NCCCn1cccn1)N1CCCC1c1ccsc1 (configuration not stated)	-7.86%
Cc1nn(C)c(C)c1C1COCCN1c1ncnc2c(C)cccc12 (configuration not stated)	6.54%
CC(Cn1cncn1)NC(=O)Nc1ccc(COC2CCCC2)cc1 (configuration not stated)	-1.47%
CN(C)C(=O)Cn1cc(C(=O)N2CCCc3cccc(F)c32)nn1	1.81%
CN(Cc1ccccc1)C(=O)CCNc1ncccc1C#N	4.55%
CC(NC(=O)NCCNc1cccc(F)c1C#N)c1nccs1 (configuration not stated)	-1.84%
N#CC1(NC(=O)c2ccn(-c3ccccc3Cl)n2)CCSC1 (configuration not stated)	0.462%
CC(C)COC(C)C(=O)N1CCCCC1 (configuration not stated)	-5.66%
CS(=O)(=O)CCN(Cc1cccc(O)c1)C1CCC(O)CC1 (configuration not stated)	5.38%
CCN(Cc1cccs1)C(=O)c1ccc(=O)n(C)c1	-9.56%
O=C(CCc1ccccc1)N1CCC(c2n[nH]c(C3CC3)n2)CC1	-5.35%
Cc1noc(C(C)N2CCc3[nH]c4ccc(Cl)cc4c3C2)n1 (configuration not stated)	1.99%
Cc1cc(CNc2ccccc2N2CCCCC2)no1	-1.31%
COCCc1noc(CN(C)c2cc(C)ncn2)n1	11.9%

SMILES	cytotoxicity at 10 µM
Cc1nc(CNC(=O)N(Cc2ccccc2)CC(C)(C)O)oc1C	-2.28%
Cc1ccc(CNC(=O)N2CCc3ccccc3C2CO)s1 (configuration not stated)	2%
O=C(c1cccnc1)N1C[C@@H]2OCCN(CCN3CCCC3)[C@@H]2C1	-71.2%
COCCC1COC2(CCN(C(=O)Cc3ccccc3)CC2)C1 (configuration not stated)	-69.2%
Cn1cc(C[C@H]2[C@@H](OCC3CC3)CCN2C(=O)c2ccc[nH]2)cn1	-72.7%
Cc1cc(N2CCCN(C(=O)Cc3cc(F)cc(F)c3)CC2)ccn1	-6.7%
c1ccc(CN2CCC(Cc3noc(C4CC4)n3)CC2)cc1	5.56%
CN1CCC(N2CCC(c3ccccc3C(=O)O)C2)CC1 (configuration not stated)	-1.05%
COc1ccccc1CCC(=O)N1C[C@H](c2ccccc2)[C@@H](N)C1	-3.79%
CC(C)CN1CCC(c2nnc(CN3CCCC3)n2C2CC2)CC1	-8.85%
Cc1nc(NCc2coc(-c3ccccc3)n2)cc(C2CCNCC2)n1	7.94%
CC(C)c1noc(C2CCCN2S(=O)(=O)Cc2ccc(F)cc2)n1 (configuration not stated)	3.88%
COc1ccc2[nH]cc(CCNC(=O)C3CCCN(C(C)=O)C3)c2c1 (configuration not stated)	-5.58%
CC(C)=CCC1(CO)CCCN(S(C)(=O)=O)C1 (configuration not stated)	-5.13%
Nc1ccnc(N2CCC(CCc3ccccc3)(C(=O)O)CC2)n1	-3.65%
CN(C)c1cncc(-c2ccnc3c2ccn3C)n1	5.51%
CN1C(=O)C2(CCCN(C(=O)c3ccc(=O)n(C)n3)C2)c2ccccc21 (configuration not stated)	4.65%
Cc1noc(CN(C)c2nc(-c3ccco3)nc3c2CCN(C)CC3)n1	-0.0198%
COc1cccc(OCC2CCCN(C(=O)Cc3cccc(O)c3)C2)c1 (configuration not stated)	-18.9%
O=C(CN1CC(n2cccn2)C1)NCCCN1CCCC1=O	-29.9%
CC(C)c1ncc2c(n1)CN(Cc1nc(-c3ccccn3)no1)CC2	1.59%

SMILES	cytotoxicity at 10 µM
CCc1ncc2c(n1)CN(Cc1nc(-c3cccs3)no1)CC2	-7.82%
Cn1ccc(C(=O)N2CCN(c3nccs3)CC2)cc1=O	-18.1%
Cn1cc(C(=O)N2CCN(c3ncccn3)CC2)ccc1=O	-7.82%
CCOc1ccccc1CNCC1CCN(CC(C)O)CC1 (configuration not stated)	-9.04%
Cc1cccc(NC2CCN(C(=O)Nc3cn[nH]c3)CC2)n1	-26.7%
CN(Cc1nc2ccccc2o1)C1CCCN(c2cccnn2)C1 (configuration not stated)	-9.43%
CCn1cnnc1CNC(=O)NC(C)c1ccc(Cl)s1 (configuration not stated)	-23.1%
CC(O)CN1CCC(CNCc2ccc(C(N)=O)cc2)CC1 (configuration not stated)	-9.83%
CCOc1ccccc1OC1CCN(C(=O)c2cc[nH]n2)CC1	-4.53%
COc1ccc2c(c1)CCCN2Cc1nc2c(cnn2C)c(=O)[nH]1	-3.3%
Cc1cccc(C2(NC(=O)CCN3C(=O)CCC3=O)CCCC2)c1	-17.4%
CN(C(=O)c1ccccc1Cl)C1CCN(c2ccccn2)CC1	-0.577%
Cc1nc(C)n(CC2CCCCN2CC(=O)N(C)Cc2ccco2)n1 (configuration not stated)	2.65%
CN(C)C(=O)[C@H]1C[C@H]2OCC[C@H]2N(Cc2ccc3c(c2)OCO3)C1	-71.3%
Cn1cccc1C(=O)N1CCC2(CC1)CN(c1ccccn1)CCO2	-10.8%
CN(C)C(=O)[C@@H]1CCO[C@@H]2CCN(CCc3ccccc3)C[C@@H]21	-9.55%
Cc1noc([C@@H]2C[C@H]3CN(C(=O)C4CCN(C)CC4)C[C@H]3O2)n1	-71.2%
COCC(=O)N1C[C@H]2CN(Cc3csc(C)n3)C(=O)[C@H]2C1	-77.2%
CC1CCN(c2nc3cn(Cc4cccc(F)c4)c(=O)c-3c[nH]2)CC1	4.52%

— ChEMBL document CHEMBL4513216, “Probing the Open Global Health Chemical Diversity Library for Multistage-Active Starting Points for Next-Generation Antimalarials” (ACS Infect Dis, 2020)
